Reference: ChEMBL document CHEMBL3407388, “Synthesis, anticancer activity and molecular docking studies on a series of heterocyclic trans-cyanocombretastatin analogues as antitubulin agents” (2015)

Tests used:
[1] = system: HOP-62; experiment: Cytotoxicity against human HOP62 cells assessed as growth inhibition after 48 hrs by SRB assay; format: functional; conditions: HOP-62, 48 h
Outline: (§1)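 NCI 60-cell panel; compounds passing a single-dose screen (10−5 M, 48 h) were tested at five 10-fold dilutions (10−4 to 10−8 M) with 48 h drug exposure. GI50 is the molar concentration giving 50% reduction in net cell growth relative to cell numbers on day 0.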

[2] = system: Malme-3M; experiment: Cytotoxicity against human MALME-3M cells assessed as growth inhibition after 48 hrs by SRB assay; format: functional; outline: as §1
[3] = system: T47D; experiment: Cytotoxicity against human T47D cells assessed as growth inhibition after 48 hrs by SRB assay; format: functional
[4] = system: M14; experiment: Cytotoxicity against human M14 cells assessed as growth inhibition after 48 hrs by SRB assay; format: functional; conditions: M14, 48 h; outline: as §1
[5] = system: A549; experiment: Cytotoxicity against human A549 cells assessed as growth inhibition after 48 hrs by SRB assay; format: functional; conditions: A549, 48 h; outline: as §1
[6] = system: ACHN; experiment: Cytotoxicity against human ACHN cells assessed as growth inhibition after 48 hrs by SRB assay; format: functional; outline: as §1
[7] = system: MDA-MB-468; experiment: Cytotoxicity against human MDA-MB-468 cells assessed as growth inhibition after 48 hrs by SRB assay; format: functional; conditions: MDA-MB-468, 48 h; outline: as §1
[8] = system: MV4-11; experiment: Anti-leukemic activity against human MV4-11 cells assessed as cell dead after 24 to 48 hrs by annexin V-FITC/7-AAD staining-based flow cytometric analysis; format: functional; conditions: read-out: LD50 (the source's name)
Outline: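 MV4-11 cells grown in IMDM with 10% FBS, penicillin and streptomycin, seeded at 5 × 10^5/ml and treated. At 24 and 48 h they were stained with annexin V-FITC plus 1 μg/ml 7-AAD. Percent dead cells (annexin V+) was read by flow cytometry and expressed relative to the DMSO vehicle control.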

[9] = system: SR; experiment: Cytotoxicity against human SR cells assessed as growth inhibition after 48 hrs by SRB assay; format: functional
[10] = Cytotoxicity against human EKVX cells assessed as growth inhibition after 48 hrs by SRB assay; format: functional; outline: as §1
[11] = Cytotoxicity against human Hs578T cells assessed as growth inhibition after 48 hrs by SRB assay; format: functional; conditions: Hs-578T; outline: as §1
[12] = system: SK-MEL-2; experiment: Cytotoxicity against human SK-MEL-2 cells assessed as growth inhibition after 48 hrs by SRB assay; format: functional; conditions: SK-MEL-2, 48 h; outline: as §1
[13] = system: NCI-H522; experiment: Cytotoxicity against human NCI-H522 cells assessed as growth inhibition after 48 hrs by SRB assay; format: functional; conditions: NCI-H522, 48 h; outline: as §1
[14] = system: CCRF-CEM; experiment: Cytotoxicity against human CCRF-CEM cells assessed as growth inhibition after 48 hrs by SRB assay; format: functional; outline: as §1
[15] = system: HOP-92; experiment: Cytotoxicity against human HOP92 cells assessed as growth inhibition after 48 hrs by SRB assay; format: functional; conditions: HOP-92, 48 h; outline: as §1
[16] = target: Tubulin (Homo sapiens) (UniProt P68371+Q9H4B7+P0DPH7+P68366+Q13509+Q71U36+P04350+Q3ZCM7+P07437+P68363+Q9BQE3+Q6PEY2+Q13885+Q9BVA1+Q9BUF5); experiment: Inhibition of tubulin polymerization in human MV4-11 cells at 50 nM after 2 hrs by immunoblot analysis relative to control; format: cell-based
Outline: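 MV4-11 AML cells were exposed for 2 h to 25, 50 or 100 nM compound. Free tubulin (supernatant) and polymerized tubulin (pellet) were separated and detected by anti-tubulin immunoblot.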

[17] = Cytotoxicity against human UACC257 cells assessed as growth inhibition after 48 hrs by SRB assay; format: functional; conditions: UACC-257, 48 h
[18] = system: SK-MEL-28; experiment: Cytotoxicity against human SK-MEL-28 cells assessed as growth inhibition after 48 hrs by SRB assay; format: functional; conditions: SK-MEL-28, 48 h; outline: as §1
[19] = system: NCI-H322M; experiment: Cytotoxicity against human NCI-H322M cells assessed as growth inhibition after 48 hrs by SRB assay; format: functional; outline: as §1

| SMILES | GI50 [1] [nM] | GI50 [2] [nM] | GI50 [3] [nM] | GI50 [4] [nM] | GI50 [5] [nM] | GI50 [6] [nM] | GI50 [7] [nM] | CC50 [8] [nM] | GI50 [9] [nM] | GI50 [10] [nM] | GI50 [11] [nM] | GI50 [12] [nM] | GI50 [13] [nM] | GI50 [14] [nM] | GI50 [15] [nM] | inhibition [16] [%] | GI50 [17] [nM] | GI50 [18] [nM] | GI50 [19] [nM] |
| --- | --- | --- | --- | --- | --- | --- | --- | --- | --- | --- | --- | --- | --- | --- | --- | --- | --- | --- | --- |
| COc1cc(/C(C#N)=C/c2cc3ccccc3[nH]2)cc(OC)c1OC | < 10 | 8280 | 2500 | < 10 | < 10 | < 10 | 22 | 44 | < 10 | 1160 | < 10 | < 10 | < 10 | 17 | < 10 | > 50 | 1060 | – | – |
| COc1cc(OC)cc(/C(C#N)=C/c2nc3ccccc3s2)c1 | 3350 | 699 | 1180 | 1210 | – | 518 | 2040 | 4340 | 402 | – | 2010 | 958 | – | – | 534 | – | – | 1980 | > 10000 |
| COc1ccc(/C(C#N)=C/c2cc3ccccc3o2)cc1OC | 2290 | 629 | 996 | 437 | 520 | 12400 | 421 | > 20000 | 470 | – | 1880 | 487 | 438 | 777 | 1130 | – | 18000 | 3510 | 6180 |
| COc1cc(OC)cc(/C(C#N)=C/c2c[nH]c3ccccc23)c1 | 273 | – | – | 42 | 61 | – | 51 | 375 | 33 | 478 | 611 | 51 | 27 | 42 | 68 | – | – | 81 | – |
| COc1cc(/C(C#N)=C/c2cc3ccccc3o2)cc(OC)c1OC | < 10 | 59900 | 4340 | < 10 | < 10 | 217 | 22 | 47 | < 10 | 59 | < 10 | < 10 | < 10 | 24 | < 10 | > 50 | 63200 | < 10 | < 10 |
| COc1cc(/C(C#N)=C/c2nc3ccccc3s2)cc(OC)c1OC | 1930 | 515 | – | 193 | 379 | 89 | 84 | 233 | 107 | – | 1290 | 287 | 22 | 55 | – | – | > 100000 | 1810 | 2290 |
| COc1cc(/C(C#N)=C/c2cc3ccccc3n2Cc2ccc(C#N)cc2)cc(OC)c1OC | 92 | – | 95200 | 56 | 76 | 79 | 41 | 369 | – | – | 92 | 528 | 33 | 136 | 77 | – | 62 | 161 | 465 |
| COc1ccc(/C(C#N)=C/c2c[nH]c3ccccc23)cc1OC | 8690 | 9910 | 6830 | 3750 | 5160 | 23700 | – | > 20000 | 1450 | 18500 | 12900 | 4700 | 3050 | 2740 | 5260 | – | 11900 | 6250 | 24300 |
| COc1cc(/C(C#N)=C/c2coc3ccccc23)cc(OC)c1OC | 6980 | 868 | 811 | 667 | 665 | 1940 | 237 | 4530 | 681 | – | 2030 | 304 | 261 | 1410 | 3020 | – | – | 1610 | 19100 |
| COc1cc(/C(C#N)=C/c2c[nH]c3ccccc23)cc(OC)c1OC | 82 | 12500 | 58 | 53 | 78 | 1760 | 41 | 565 | 22 | 596 | 131 | – | 37 | 58 | 1010 | – | 11300 | 90 | – |
| COc1ccc2[nH]cc(/C=C(\C#N)c3cc(OC)c(OC)c(OC)c3)c2c1 | 133 | 5850 | 65 | 52 | 86 | 1660 | 35 | 467 | 27 | 485 | 124 | – | 86 | 64 | 83 | – | 10700 | 92 | 44 |
| COc1ccc(/C(C#N)=C/c2cc3ccccc3[nH]2)cc1OC | – | – | 573 | 39 | 114 | 82 | 350 | – | 42 | 307 | 133 | 312 | 49 | 62 | 58 | – | 27000 | 1940 | 735 |
